Compounds with a hit are over-represented: about 4.7% of the library has one in this group of screens.
RGS4 block – inhibitors of human RGS4 | B-score at 10 µM | 310,000 tested, 0.45% active | P49798 | AID 463165 | HEK293 M3R/RGS4 inducible, Fluo-4 calcium flux; stronger effect = higher value; triggered by carbachol at its EC20;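 active means B-score, a plate-corrected calcium signal, over three deviations above library mean, with baseline fluorescence within five deviations of library mean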;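 further: RGS4 expression induced by doxycycline in cells with stable M3 receptor; B-score is computed from the integrated fluorescence ratio over baseline after carbachol; higher B-score means a larger calcium signal and so more RGS4 inhibition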
RGS4 act – potentiators or activators of RGS4; HEK293 M3R/inducible RGS4, carbachol calcium flux Fluo4; stronger effect = lower value; B-score at 10 µM; 310,000 tested, 0.92% active;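 active means B-score of the integrated calcium signal more than 4 SD below the library mean, with starting fluorescence not abnormally high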;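 further: negative B-score means reduced calcium response which marks RGS4 activation or potentiation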
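Reagent: ECmax carbachol challenge; Test system: M3R-expressing HEK293 line, RGS4 induced by doxycycline; Schedule: overnight RGS4 induction, 30 min dye load 37 °C, 20 min compound RT; Detection: calcium dye Fluo4 fluorescence; Read-out: Agonist-evoked peak-minus-minimum fluorescence over baseline, integrated ratio, B score.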
KCC2 mod – modulates chloride dependent transport by human KCC2; Q9H2X9; KCC2 cells, thallium flux FluoZin-2 fluorescence; B-score of Tl+ flux slope (higher = more flux/activation; lower = inhibition) at 10 µM; 190,000 tested, 2.2% active;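 active means thallium flux slope and its plate-corrected score both differing from the plate sample mean at a set confidence after two filtering rounds, in either direction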;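 further: slope of fluorescence scaled to starting intensity during 10 to 20 s after thallium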
Target sequence (Q9H2X9 whole entry, looked up): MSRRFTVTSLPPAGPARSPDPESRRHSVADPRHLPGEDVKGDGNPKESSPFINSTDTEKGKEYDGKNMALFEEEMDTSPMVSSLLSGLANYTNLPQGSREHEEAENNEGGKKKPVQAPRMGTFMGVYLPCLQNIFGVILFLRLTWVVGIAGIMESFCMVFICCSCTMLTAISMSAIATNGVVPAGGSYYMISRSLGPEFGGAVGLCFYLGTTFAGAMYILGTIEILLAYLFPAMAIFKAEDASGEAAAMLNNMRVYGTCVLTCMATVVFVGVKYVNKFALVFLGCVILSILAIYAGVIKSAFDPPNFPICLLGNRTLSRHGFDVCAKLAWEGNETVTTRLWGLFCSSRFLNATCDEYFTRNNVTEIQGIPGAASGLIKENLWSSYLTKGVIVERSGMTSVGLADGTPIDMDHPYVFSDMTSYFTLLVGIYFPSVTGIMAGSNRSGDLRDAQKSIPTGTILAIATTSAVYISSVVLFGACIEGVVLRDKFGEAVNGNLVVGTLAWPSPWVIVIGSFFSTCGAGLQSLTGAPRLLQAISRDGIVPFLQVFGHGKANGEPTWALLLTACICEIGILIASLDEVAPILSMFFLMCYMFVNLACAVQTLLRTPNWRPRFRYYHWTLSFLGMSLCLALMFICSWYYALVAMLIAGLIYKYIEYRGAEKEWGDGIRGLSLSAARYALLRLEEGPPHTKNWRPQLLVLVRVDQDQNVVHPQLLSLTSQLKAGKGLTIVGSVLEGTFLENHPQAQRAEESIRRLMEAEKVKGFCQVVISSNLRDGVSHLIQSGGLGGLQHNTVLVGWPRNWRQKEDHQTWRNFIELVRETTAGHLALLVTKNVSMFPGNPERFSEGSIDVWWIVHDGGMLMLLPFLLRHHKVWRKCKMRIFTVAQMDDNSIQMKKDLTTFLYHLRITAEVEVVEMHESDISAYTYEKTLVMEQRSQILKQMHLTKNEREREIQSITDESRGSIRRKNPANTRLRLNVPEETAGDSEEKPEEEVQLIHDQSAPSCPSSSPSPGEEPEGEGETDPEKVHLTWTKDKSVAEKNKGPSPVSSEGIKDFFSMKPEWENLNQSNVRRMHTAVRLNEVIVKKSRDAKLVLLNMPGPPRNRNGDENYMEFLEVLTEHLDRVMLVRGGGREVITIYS
MrgX1 ag – agonists of human MrgX1 receptor | MrgX1-HEK293 cells, Fluo-4 calcium fluorescence, agonist mode; stronger effect = higher value | AID 588627 | 310,000 tested, 0.44% active | Q96LB2 | B-score at 10 µM;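 active means calcium response B-score plate-corrected fluorescence ratio at least 3 library SD, with starting fluorescence B-score inside 5 SD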
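Test system: Stable human MrgX1 HEK293 cell line | Schedule: Overnight plating before 1 h dye loading | Read-out basis: Baseline-normalised fluorescence change ratio, B-scored | Detection: Kinetic calcium dye fluorescence, Fluo-4 NW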
MrgX1 allo act – allosterically activates human MrgX1 receptor signaling. 310,000 tested, 0.63% active. MrgX1-HEK293, Fluo-4 calcium flux, FDSS; stronger effect = higher value. Q96LB2. B-score at 10 µM;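 active means plate-corrected calcium response at least 3 library SD above typical, normal starting fluorescence, not activating the receptor alone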;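 further: compound read alongside a low EC10 to EC30 dose of BAM8-22 agonist; peak minus trough fluorescence over baseline measured at the second addition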
MrgX1 antagonist – blocks BAM8-22 activation of human MrgX1 receptor | Q96LB2 | MRGX1-HEK293 calcium flux, Fluo-4, BAM8-22 antagonism; stronger effect = lower value | B-score at 10 µM | 310,000 tested, 1.3% active | AID 588676;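 active means calcium-response B-score plate-corrected more than 3 library SD below zero, starting fluorescence within 5 deviations, no agonist response on first addition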;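 further: peak minus trough fluorescence over baseline after final BAM8-22 challenge near maximal dose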
KCC2 sec1 – KCC2 (human) modulation, secondary assay; normalised thallium flux (F/F0 slope) at 10 µM; shares compounds with KCC2 mod; AID 1713; 3,700 tested, 15% active; HEK293-KCC2, thallium flux, FluoZin2 fluorescence; stronger effect = higher value;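 active means thallium flux slope above the same plate's solvent-only control mean plus 3 SD; inconclusive means the two replicate wells disagree; inactive means no significant difference from solvent-only control wells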
KCC2 bumet counter – thallium flux persisting under bumetanide in KCC2 cells, counter-screen secondary assay | shares compounds with KCC2 mod | HEK293-KCC2 + bumetanide/ouabain, thallium flux FluoZin2; stronger effect = higher value | normalized thallium flux at 10 µM | 3,700 tested, 49% active | AID 1714;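 active means thallium entry rate above the same plate's blocked-transporter control wells by more than 3 SD; inconclusive means the two repeat wells disagree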;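 further: raw slope of fluorescence over initial fluorescence between 10 and 20 s after thallium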
KCC2 secondary2 – confirmation of human KCC2 transport modulators; shares compounds with KCC2 mod; 3,700 tested, 23% active; normalized thallium flux at 10 µM; HEK293-KCC2, thallium flux FluoZin2 fluorescence; actives lie on both sides; F/F0 rise rate, 10–20 s post-thallium;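 active means thallium flux slope more than 3 SD above or below the plate's solvent-only control mean, mostly below; inconclusive means the two repeat wells disagreed; inactive means no significant shift from solvent-only controls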
HEK counter1 – counter-screen for KCC2 modulators: effect in parental HEK293 cells; shares compounds with KCC2 mod; thallium flux FluoZin2, ouabain; baseline-ratio fluorescence slope, 10–20 s after thallium; thallium flux rate (normalised fluorescence) at 10 µM; 3,700 tested, 46% active;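 active means thallium flux rate significantly above the same plate's solvent-only control wells, beyond their mean plus 3 SD; inconclusive means the two replicate wells gave conflicting results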
KCC2 ouabain – KCC2 (human) modulation, ouabain retest | shares compounds with KCC2 mod | HEK293-KCC2, thallium flux FluoZin2 fluorescence; bidirectional: low = inhibitor, high = activator | raw Tl+ flux slope (below DMSO = inhibition, above = activation) at 10 µM | 3,700 tested, 48% active | AID 1717;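 active means thallium flux slope beyond 3 SD from same-plate DMSO control mean in most replicates, usually higher, sometimes lower; inconclusive means repeat tests gave conflicting results; inactive means no significant difference from controls in most replicates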;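 further: slope of initial-normalized fluorescence between seconds 10 and 20 after thallium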
HEK counter2 – counter-screen for KCC2 modulators: effect in parental HEK293 cells; thallium flux slope at 10 µM; thallium flux FluoZin-2 fluorescence slope; shares compounds with KCC2 mod; 3,700 tested, 33% active;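 active means thallium flux slope above the same plate's solvent-control mean plus 3 SD in both duplicate wells; inconclusive means duplicate wells that disagreed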;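 further: run without ouabain in cells lacking the KCC2 cotransporter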
Large screens that a line does not name were inactive (follow-up assays come after a bar, where shown).

O=C(NNC(=O)c1ccc([N+](=O)[O-])cc1C(=O)O)c1ccncc1	none (no result: KCC2 mod)
O=C1C2CCCCC2C(=O)N1c1ccc(NC2CCN(Cc3ccccc3)CC2)c([N+](=O)[O-])c1 (configuration not stated)	KCC2 mod -8.5 | KCC2 sec1 inactive | KCC2 bumet counter 0.0077 | KCC2 secondary2 0.026 | HEK counter1 inactive | KCC2 ouabain 0.014 | HEK counter2 inactive
CCOc1ncccc1C(=O)OCC(=O)c1ccc[nH]1	KCC2 mod -4.1 | KCC2 sec1 inactive | KCC2 bumet counter inactive | KCC2 secondary2 inactive | HEK counter1 inactive | KCC2 ouabain inactive | HEK counter2 inactive
COc1cccc2sc(NNC(=O)C3COc4ccccc4O3)nc12 (configuration not stated)	KCC2 mod 20 | KCC2 sec1 0.021 | KCC2 bumet counter 0.03 | KCC2 secondary2 inconclusive | HEK counter1 0.019 | KCC2 ouabain 0.026 | HEK counter2 0.021
O=C(CN1C(=O)C2CCCCC2C1=O)Nc1nc(-c2ccccn2)cs1 (configuration not stated)	none (no result: KCC2 mod) | KCC2 sec1 inactive | KCC2 bumet counter 0.007 | KCC2 secondary2 inactive | HEK counter1 inactive | KCC2 ouabain inactive | HEK counter2 inactive
CSc1ccccc1NC(=O)c1cnc2scc(C)n2c1=O	KCC2 mod -3.93 | KCC2 sec1 inactive | KCC2 bumet counter inactive | KCC2 secondary2 0.0268 | HEK counter1 0.00616 | KCC2 ouabain inconclusive | HEK counter2 inactive
COc1ccccc1NC(=O)CCNS(=O)(=O)c1ccc2c(c1)CCN2C(C)=O	none (no result: KCC2 mod)
C=CCN(CC=C)C(=S)NC(=O)Cc1cccc2ccccc12	none (no result: KCC2 mod) | KCC2 sec1 0.043 | KCC2 bumet counter 0.15 | KCC2 secondary2 0.061 | HEK counter1 0.1 | KCC2 ouabain 0.13 | HEK counter2 0.054
COc1ccc(-c2noc(=O)n2CC(=O)N2CCC(Cc3ccccc3)CC2)cc1	KCC2 mod -4.7 | KCC2 sec1 inactive | KCC2 bumet counter 0.0033 | KCC2 secondary2 0.023 | HEK counter1 0.0052 | KCC2 ouabain 0.013 | HEK counter2 0.0075
O=C(CSc1nnc(-c2ccncc2)o1)Nc1ccccc1C(F)(F)F	none (no result: KCC2 mod)
O=C(CSc1nc2ccc(N3CCOCC3)cc2c(=O)n1CCc1ccccc1)NCC1CCCO1 (configuration not stated)	KCC2 mod 6.75 | KCC2 sec1 inactive | KCC2 bumet counter 0.0159 | KCC2 secondary2 inactive | HEK counter1 0.00897 | KCC2 ouabain inactive | HEK counter2 0.013
CCC(C)(CN(C)C)OC(=O)c1ccccc1 (configuration not stated)	none (no result: RGS4 block, RGS4 act, KCC2 mod)
COc1ccc(N2CC(C(=O)N[C@H](C(=O)NC3CCCCC3)C(C)C)CC2=O)cc1 (some centres not stated)	none (no result: KCC2 mod)
COc1ccc(C(=O)NNC(=O)C(=O)Nc2ccc(C)c(Cl)c2)cc1	KCC2 mod 47 | KCC2 sec1 0.01 | KCC2 bumet counter 0.067 | KCC2 secondary2 0.054 | HEK counter1 0.057 | KCC2 ouabain 0.06 | HEK counter2 0.051
Cc1ccsc1/C=N\NC(=O)c1ccc2c(c1)OCO2	KCC2 mod 5.9 | KCC2 sec1 inactive | KCC2 bumet counter 0.0063 | KCC2 secondary2 inactive | HEK counter1 0.011 | KCC2 ouabain inactive | HEK counter2 inconclusive
S=c1nc(-c2ccccc2)oc2c1CCCC2	KCC2 mod 5.3 | KCC2 sec1 inactive | KCC2 bumet counter 0.045 | KCC2 secondary2 inactive | HEK counter1 0.012 | KCC2 ouabain inconclusive | HEK counter2 0.013
Cc1cc(C)n(-c2nc3sc4c(c3c(=O)[nH]2)CCCC4)n1	KCC2 mod 42 | KCC2 sec1 inactive | KCC2 bumet counter 0.1 | KCC2 secondary2 0.098 | HEK counter1 0.1 | KCC2 ouabain 0.089 | HEK counter2 0.069
Cn1c(=O)cc(SCC(=O)N2CCN(c3ccccn3)CC2)c2ccccc21	KCC2 mod -3.5 | KCC2 sec1 inactive | KCC2 bumet counter inactive | KCC2 secondary2 inactive | HEK counter1 inactive | KCC2 ouabain 0.018 | HEK counter2 inactive
Cc1ccc(OC(C)c2nnc(N)s2)cc1Cl (configuration not stated)	none
CC(OC(=O)C1=COCCO1)C(=O)Nc1ccc(Oc2ccccc2)cc1 (configuration not stated)	none
NC(=O)c1ccc(CN2CCc3ccccc3C2)cc1	none (no result: KCC2 mod)
Fc1ccc(NC(=S)Nc2ccc(F)c(Cl)c2)cc1Cl	KCC2 mod -4.3, MrgX1 antagonist -4.8 | KCC2 sec1 inactive | KCC2 bumet counter inactive | KCC2 secondary2 inconclusive | HEK counter1 0.0059 | KCC2 ouabain 0.013 | HEK counter2 inconclusive
Cc1ccc(-c2nc(=S)c3c(n2Cc2ccco2)CC(C)(C)OC3)cc1	MrgX1 antagonist -6 (no result: KCC2 mod) | KCC2 sec1 0.017 | KCC2 bumet counter 0.025 | KCC2 secondary2 inactive | HEK counter1 0.011 | KCC2 ouabain inactive | HEK counter2 0.012
CN(C)c1cc(=O)n2c(n1)SCCC2	none
C=CCc1c(C)nc(SC)nc1Nc1ccc(C(=O)O)cc1	none
CC(C)(C)NC(=S)NNC(=O)[C@H]1C[C@@H]1c1ccccc1	none
COc1ccc(OC)c(S(=O)(=O)Nc2cnc3ccccc3c2)c1	KCC2 mod -5.6 | KCC2 sec1 inactive | KCC2 bumet counter inactive | KCC2 secondary2 inactive | HEK counter1 inactive | KCC2 ouabain inactive | HEK counter2 inactive
COc1ccc(CNC(=O)C2CCC(CNS(=O)(=O)c3cccs3)CC2)cc1 (configuration not stated)	none (no result: KCC2 mod)
COc1ccc2c(c1)O[C@@H](c1cccc(C(F)(F)F)c1)[C@H](OC(=O)NCCc1ccc(OC)c(OC)c1)C2=O	KCC2 mod 38 | KCC2 sec1 inactive | KCC2 bumet counter 0.028 | KCC2 secondary2 inconclusive | HEK counter1 0.029 | KCC2 ouabain 0.037 | HEK counter2 0.022
CCOC(=O)C1C(=O)C=C(c2cccc(NS(C)(=O)=O)c2)CC1c1ccco1 (configuration not stated)	none

Assay outcomes (PubChem)
